Measured values collected from several papers.
Protocols differ between the studies behind these lines.
Target: Tyrosine-protein kinase ITK/TSK (ITK, Homo sapiens, UniProt Q08881)
Residues used in one study (Q08881 1-620): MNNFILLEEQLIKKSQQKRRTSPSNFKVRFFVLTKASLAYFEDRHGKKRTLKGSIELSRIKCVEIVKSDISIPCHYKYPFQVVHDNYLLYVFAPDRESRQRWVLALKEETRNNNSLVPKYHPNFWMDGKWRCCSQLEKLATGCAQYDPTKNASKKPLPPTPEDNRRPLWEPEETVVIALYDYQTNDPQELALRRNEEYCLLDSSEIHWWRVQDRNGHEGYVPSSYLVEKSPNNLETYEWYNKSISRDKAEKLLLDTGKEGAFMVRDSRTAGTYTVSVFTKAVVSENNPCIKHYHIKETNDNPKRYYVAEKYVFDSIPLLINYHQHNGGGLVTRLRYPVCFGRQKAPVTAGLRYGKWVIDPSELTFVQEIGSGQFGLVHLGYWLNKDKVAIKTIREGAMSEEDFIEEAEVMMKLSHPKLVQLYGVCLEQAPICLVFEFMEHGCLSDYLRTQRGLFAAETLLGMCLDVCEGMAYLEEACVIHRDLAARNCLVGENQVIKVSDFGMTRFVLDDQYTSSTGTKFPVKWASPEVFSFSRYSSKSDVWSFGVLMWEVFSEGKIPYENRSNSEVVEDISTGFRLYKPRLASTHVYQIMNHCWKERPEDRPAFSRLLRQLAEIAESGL

| SMILES | test | conditions | remaining binding [%] |
| --- | --- | --- | --- |
| O=C(NCCCN1CCOCC1)c1ccc(Nc2ncc(Cl)c(-c3ccc(Cl)s3)n2)cc1 | binding, competition with immobilised ligand | 1 µM | 40 |
| CC(=O)C1=C(C)N(c2cccc(C(F)(F)F)c2)C(=O)N[C@@H]1c1ccc(C#N)nc1 | cell-free assay, competition with immobilised ligand | 1 µM | 90.4 |
| c1cncc(-c2cccc(Nc3nccc(NC4CCCCC4)n3)c2)c1 | binding, competition with immobilised ligand | 10 µM | 80 |
| O=C(NCCCN1CCOCC1)c1ccc(Nc2nccc(-c3cc4ccccc4s3)n2)cc1 | binding, competition with immobilised ligand | 1 µM | 100 |
| FC(F)(F)Oc1cccc(-c2cnc3ccc(-c4ccncc4)nn23)c1 | cell-free assay, competition with immobilised ligand | 5 µM | 84 |
| CN(CCCC(F)(F)F)c1nccc(-c2cnn3ncccc23)n1 | binding | 1 µM | 95 |
| O=C(c1ccc(Nc2ncc(Cl)c(-c3cc4ccccc4s3)n2)cc1)N1CCC(N2CCCC2)CC1 | binding, competition with immobilised ligand | 1 µM | 50 |
| COc1cnc(Nc2cccc(S(N)(=O)=O)c2)nc1N1CCN(c2ccccc2)CC1 | binding, competition with immobilised ligand | 1 µM | 95 |
| C[C@H](c1ccnc(Nc2nc3ccc(-c4cc(N(C)C)ncn4)cc3[nH]2)c1)N1CCN(C(=O)CC(F)(F)F)CC1 | cell-free assay, competition with immobilised ligand | 0.1 µM | 100 |
| O=C(Nc1c[nH]nc1C(=O)NC1CCNCC1)c1cc(F)cc(F)c1 | binding, competition with immobilised ligand | 1 µM | 100 |
| N[C@@H]1CCN(c2nccc(-c3cnn4ncccc34)n2)C1 | binding | 1 µM | 93 |
| Cn1nc(C(=O)NCc2ccc(C(=O)O)cc2)cc1-c1ccc2[nH]ccc2c1 | cell-free assay, competition with immobilised ligand | 0.1 µM | 85 |
| C[C@H]1CCN(c2nccc(-c3cnn4ncccc34)n2)C1 | binding | 1 µM | 93 |
| Cc1nccc(COC(=O)N2C[C@@H]3[C@@H](CNC(=O)c4ccc5[nH]nnc5c4)[C@@H]3C2)n1 | cell-free assay, competition with immobilised ligand | 1 µM | 100 |
| CN(c1nccc(-c2cnn3ncccc23)n1)C1CC1 | binding | 1 µM | 100 |
| CNC(=O)[C@@H]1CC[C@@H](n2c(-c3ccc4cnccc4c3)nc3ccc(C(=O)NCc4cccc(C(N)=O)c4)cc32)C1 | binding, competition with immobilised ligand | 1 µM | 99 |
| CC1CCCN1c1nccc(-c2cnn3ncccc23)n1 (centres unmarked) | binding | 1 µM | 100 |
| CCC(=O)N[C@@H]1CC[C@H](C(=O)N(C)c2ccc(-c3nc4ccccc4o3)cc2)C1 | cell-free assay, competition with immobilised ligand | 1 µM | 100 |
| Cc1cnn2ncc(-c3ccnc(N(C)C)n3)c2c1 | binding | 1 µM | 100 |
| O=C(Nc1cccnn1)N1CC(C/C=C/c2cncc(Oc3ccc(C(F)(F)F)cn3)n2)C1 | cell-free assay, competition with immobilised ligand | 1 µM | 100 |
